Measured values: ChEMBL document CHEMBL4699407, “Isoquinoline thiosemicarbazone displays potent anticancer activity with in vivo efficacy against aggressive leukemias” (RSC Med Chem, 2020)

Experiments:
MIA PaCa-2 [1] = experiment: Cytotoxicity against human MIA PaCa2 cells assessed as reduction in cell viability in presence of Cu2+ incubated for 72 hrs by cell titer-glo luminescent cell viability assay; type: functional, cell-based; conditions: MIA PaCa-2, 72 h
How it was run: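 Cells were grown in DMEM or RPMI with 10% FBS, without antibiotics, at 37 °C, 20% O2, 5% CO2. Adherent lines were seeded at 500 cells/well. Serially diluted compound was given with 20 μM Cu(II) (CuCl2) for 72 h; leukemia models received pre-formed 1:1 copper complex. ATP was read by CellTiter-Glo luminescence. IC50 is relative to DMSO-treated cells.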

MIA PaCa-2 [2] = experiment: Cytotoxicity against human MIA PaCa2 cells assessed as reduction in cell viability 72 hrs by cell titer-glo luminescent cell viability assay; type: functional
How it was run: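 MIAPACA2 cells in conventional medium without copper supplement got serially diluted compound for 72 h. ATP content was read by CellTiter-Glo, and IC90 (90% proliferation inhibition vs DMSO control) was calculated.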

Q: Which results are given for CNC(=S)NN=Cc1nccc2c(N)cccc12?
A: IC90 (MIA PaCa-2 [1]): 7.08 µM; IC90 (MIA PaCa-2 [2]): 11.2 µM

Q: For NC(=S)N/N=C/c1nccc2ccccc12, which IC90 (MIA PaCa-2 [1]) is on record?
A: 2.21 µM

Q: Which IC90 (MIA PaCa-2 [1]) does the source give for CNc1cccc2c(/C=N/NC(N)=S)nccc12 here?
A: 5.33 µM

Q: For NC(=S)N/N=C/c1nccc2cc(F)ccc12, which IC90 (MIA PaCa-2 [1]) is on record?
A: 2.04 µM

Q: CNC(=S)N/N=C/c1nccc2cc(F)ccc12 was tested. Which IC90 (MIA PaCa-2 [1]) did it give?
A: 0.233 µM

Q: Which IC90 (MIA PaCa-2 [1]) does the source give for CNc1c(F)ccc2c(C=NNC(=S)N(C)C)nccc12 here?
A: 0.0384 µM

Q: What about the IC90 (MIA PaCa-2 [2]) of the same compound?
A: 0.272 µM

Q: How did the IC90 (MIA PaCa-2 [1]) turn out when CNC(=S)N/N=C/c1nccc2ccccc12 was run?
A: 0.331 µM

Q: How did the IC90 (MIA PaCa-2 [1]) turn out when NC(=S)N/N=C/c1ncc(F)c2ccccc12 was run?
A: 2.06 µM

Q: Which IC90 (MIA PaCa-2 [1]) does the source give for CNC(=S)NN=Cc1nccc2c(NC)cccc12 here?
A: 0.607 µM

Q: What about the IC90 (MIA PaCa-2 [2]) of the same compound?
A: 4.24 µM

Q: Which IC90 (MIA PaCa-2 [1]) does the source give for CN(C)C(=S)NN=Cc1ncc(F)c2ccccc12 here?
A: 0.0266 µM

Q: What about the IC90 (MIA PaCa-2 [2]) of the same compound?
A: 0.274 µM

Q: For CNc1cccc2c(C=NNC(=S)N(C)C)ncc(F)c12, which IC90 (MIA PaCa-2 [1]) is on record?
A: 0.0423 µM

Q: What about the IC90 (MIA PaCa-2 [2]) of the same compound?
A: 0.327 µM

Q: Which IC90 (MIA PaCa-2 [1]) does the source give for CN(C)C(=S)NN=Cc1nccc2ccccc12 here?
A: 0.0737 µM

Q: And the IC90 (MIA PaCa-2 [2])?
A: 29.6 µM

Q: For CNC(=S)N/N=C/c1ncc(F)c2ccccc12, which IC90 (MIA PaCa-2 [1]) is on record?
A: 0.114 µM

Q: Which IC90 (MIA PaCa-2 [1]) does the source give for NC(=S)N/N=C/c1nccc2c(N)cccc12 here?
A: 71.1 µM
